Screens: PubChem BioAssay, several laboratories
NR2E3 ag-1 – agonists of human nuclear receptor NR2E3; Q9Y5X4; 0.12% of 320,000 active; GST-NR2E3/biotin-RetCOR TR-FRET, 1536-well; inhibition of corepressor binding, % at 4.78 µM;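 active = percent inhibition above the cutoff of mean plus 3 SD of all tested compounds, set per screening campaign, cut at about 20% in these data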;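 note: 0% = DMSO wells and 100% = biotin wells as full block of FRET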
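Test system: GST-NR2E3 and biotin-RetCOR proteins | Quantity: 1.35 nM GST-tagged NR2E3 final | Medium: Tris pH 7.5 | Also added: 7 nM biotin-RetCOR | Dosing: Compound at 4.8 µM, single dose | Timing: 5 h at 4 °C | Detection: Time-resolved FRET | Read-out basis: Percent inhibition | Benchmarks: Biotin wells as high control, 0.6% DMSO wells as low control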
NR2E3 ag-2 – activates human NR2E3 receptor; Q9Y5X4; CHO-S Gal4-NCOR/VP16-NR2E3 two-hybrid, luciferase; inhibition of corepressor binding, % at 3.98 µM; 0.35% of 360,000 active;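 active = inhibition above the mean of all tested compounds plus 3 SD, cut at about 70% in these data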;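 note: 0% = DMSO with NR2E3 transfected cells and 100% = cells lacking NR2E3 construct; higher means lower luciferase signal from less NR2E3 corepressor binding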
Rev-erbA mod – modulates human Rev-erb alpha binding to DNA. P20393. Rev-erbα–FITC-DNA binding, fluorescence polarization, 90 min. activity, % at 10 µM. 0.79% of 370,000 active;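 active = activity above about 14%, limit read from the data; passing the limit was not always enough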;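 note: 0% = DMSO wells with 35 nM protein and 100% = DMSO wells with 750 nM protein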
Target sequence (P20393 whole entry, looked up): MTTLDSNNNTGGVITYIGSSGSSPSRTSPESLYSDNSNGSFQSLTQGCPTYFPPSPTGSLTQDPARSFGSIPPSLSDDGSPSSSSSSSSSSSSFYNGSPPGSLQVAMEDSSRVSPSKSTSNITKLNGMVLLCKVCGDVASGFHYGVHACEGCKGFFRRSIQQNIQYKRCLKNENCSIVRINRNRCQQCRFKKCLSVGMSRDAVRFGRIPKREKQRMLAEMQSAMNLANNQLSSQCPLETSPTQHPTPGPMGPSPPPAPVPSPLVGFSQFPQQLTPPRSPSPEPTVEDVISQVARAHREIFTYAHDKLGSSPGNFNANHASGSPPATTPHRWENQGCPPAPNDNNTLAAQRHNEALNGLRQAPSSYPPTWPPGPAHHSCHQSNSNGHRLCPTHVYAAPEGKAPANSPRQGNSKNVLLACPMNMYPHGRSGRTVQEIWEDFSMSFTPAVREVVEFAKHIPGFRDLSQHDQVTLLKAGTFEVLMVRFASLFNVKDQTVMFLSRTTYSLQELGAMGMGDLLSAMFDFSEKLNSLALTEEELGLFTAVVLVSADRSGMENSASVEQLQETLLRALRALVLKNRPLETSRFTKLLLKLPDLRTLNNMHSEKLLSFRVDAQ
GalR3 antag – human GalR3 antagonism | O60755 | HEK293 GalR3-CNG cAMP membrane potential fluorescence; galR3 body fused to GalR1 C-terminus | inhibition, % at 3 µM | 0.44% of 360,000 active;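 active = inhibition above the screen-wide average plus 3 SD, cut at about 13% in these data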;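 note: forskolin and galanin both at EC90 stimulate the cells; cAMP rise reported by CNG channel membrane potential dye signal; 0% = forskolin plus galanin with DMSO and 100% = forskolin alone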
PG9 Ab binder – binds the HIV-1 gp120 antibody PG9; AID 624416; TR-FRET gp120-PG9 antibody binding; 0.43% of 360,000 active; inhibition, % at 6.7 µM; in the data active = inhibition above about 8.5%
NR2E3 ag confirm – NR2E3 agonism confirmed in two-hybrid assay | shares compounds with NR2E3 ag-2 | inhibition, % at 3.98 µM | CHO-S mammalian two-hybrid NR2E3-NCOR, luciferase luminescence | 51% of 2,300 active;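 active = average inhibition above a cutoff equal to the mean inhibition of all tested compounds plus one SD, cut at about 70% in these data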;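 note: 0% = DMSO in NR2E3 cells and 100% = DMSO in cells lacking NR2E3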
VP16 counter – GAL4-VP16 reporter inhibition in NR2E3 agonist counterscreen. inhibition, % at 3.98 µM. shares compounds with NR2E3 ag-2. 29% of 2,300 active. CHO-S GAL4-VP16 luciferase reporter, luminescence;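 active = mean inhibition above a cutoff equal to the average over all tested compounds plus one standard deviation, cut at about 70% in these data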;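 note: luciferase from a UAS reporter driven by GAL4-VP16 transactivation; 0% = DMSO with VP16-transfected cells and 100% = DMSO with cells lacking VP16; higher means less reporter light so more repression of VP16 activity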
* = called active by the depositor; / = no result shown. Compounds with a hit are over-represented: about 1.8% of the library has one in this group of screens.

SMILES | NR2E3 ag-1 | NR2E3 ag-2 | Rev-erbA mod | GalR3 antag | PG9 Ab binder | NR2E3 ag confirm | VP16 counter
Cc1onc(-c2ccccc2)c1C(=O)N[C@H]1C(=O)N2[C@@H]1SC(C)(C)[C@@H]2C(=O)O | / | / | 8 | / | / | / | /
Nc1ncn([C@@H]2O[C@H](CO)[C@@H](O)[C@H]2O)c(=O)n1 | -4 | 54 | -2 | -2 | -2 | 40 | 39
O=C(NNC(=O)c1cccc(S(=O)(=O)N2CCc3ccccc32)c1)c1ccccc1 | / | 53 | -1 | -4 | 0 | 80* | 71*
Cc1cnc(NC(=O)C2CC(=O)N(c3cccc(Cl)c3)C2)s1 (centres undefined) | 4 | 86* | 6 | -3 | -3 | 100* | 52
COc1ccc(NC(=O)Cn2cc(C(C)=O)c3ccccc32)cc1 | -1 | 49 | 8 | -6 | -1 | 57 | 56
COc1ccc(-c2cc(C(F)(F)F)nc(N)n2)cc1 | 1 | -38 | 4 | -4 | 0 | / | /
Nc1ccc(S(=O)(=O)N2CCc3ccccc32)cc1 | 4 | 14 | 5 | -10 | 1 | / | /
Cc1ccc(S(=O)(=O)N2C[C@H]3N(C(=O)OC(C)C)N(C(=O)OC(C)C)C[C@H](OC(=O)NCC4CCCCC4)[C@@]3(O)C2)cc1 | / | 57 | / | / | / | 70* | 45
N#CNC(=Nc1ccccc1)SCc1ccc(C(=O)O)cc1 | 2 | 6 | 3 | 4 | -2 | / | /
COc1ccccc1C(=O)Nc1nc2ccccc2[nH]1 | 0 | 82* | -3 | 5 | 0 | 77* | 42
CC(O)(c1ccc(F)c(F)c1)c1nc(-c2cc3ccccc3o2)cs1 (centres undefined) | / | 58 | 12 | -6 | -2 | 61 | 48
CC(=O)N(/N=C1\Sc2ccccc2C1=O)c1ccc(C)cc1C | -1 | 67 | -6 | -4 | -2 | 62 | 22
COc1ccc(NS(=O)(=O)c2ccc(C(=O)N3CCC(C)CC3)cc2)cc1 | / | 56 | 1 | -5 | -1 | 25 | 25
Cc1ccc(C2C(/C=C3/SC(=S)NC3=O)=C(c3cccs3)Oc3ccccc32)cc1 (centres undefined) | 0 | 74* | 4 | -3 | 0 | 87* | 61
C[C@H]1[C@H](NC(=O)c2ccc(C(F)(F)F)cc2)CC[C@@]23CCCN2C(=O)CCC[C@@H]13 | / | / | 0 | / | / | / | /
Cc1cc(C(F)(F)F)n(-c2nc(C(=O)NN)cs2)n1 | 0 | 3 | 1 | 3 | 1 | / | /
CCc1ccc(S(=O)(=O)Nc2cc3c(cc2C)n(C)c(=O)n3C)cc1 | 1 | 98* | -1 | -5 | 2 | 83* | 69
Cc1ccc(NC(=O)c2c(C(F)(F)F)nn(C)c2SCc2cccc(C(F)(F)F)c2)cc1C | 2 | 49 | 4 | -5 | 0 | 55 | 44
Cc1cc(OC(C)C(=O)NCc2ccccn2)c2c(C)cc(=O)oc2c1 (centres undefined) | 1 | 20 | 2 | -7 | 0 | / | /
CC(=O)c1cc(-c2ccc3[nH]ccc3c2)c(=O)n2c1CCC2 | / | / | -2 | / | / | / | /
COC(=O)c1ccccc1NC(=O)CSCC(=O)Nc1ccccc1 | 3 | -5 | 1 | -3 | 3 | / | /
CCN(CC)S(=O)(=O)c1ccc(Cl)c(C(=O)Nc2ccc(Cl)cc2[N+](=O)[O-])c1 | 5 | 58 | -1 | 0 | -2 | 70* | 67
COc1ccc(CC(=O)NCc2nn(-c3ccccc3)nc2C)cc1OC | 2 | -16 | -1 | 2 | -1 | / | /
O=C(Nc1ccc2c(c1)OCO2)c1ccc2nc[nH]c2c1 | 1 | -114 | -3 | -2 | -1 | / | /
CC(C)C[C@H]1COc2cc(Br)ccc2S(=O)(=O)N1Cc1cn(CCC2OCCO2)nn1 | / | / | -6 | / | / | / | /
SMILES | NR2E3 ag-1 | NR2E3 ag-2 | Rev-erbA mod | GalR3 antag | PG9 Ab binder | NR2E3 ag confirm | VP16 counter
Cc1cc(-c2cc(C(=O)O)c3ccccc3n2)c(C)s1 | 2 | 3 | -4 | -3 | 0 | / | /
Cc1ccc(NC(=O)CNC(=O)c2ccc(Oc3ccccc3)cc2)nc1 | 1 | -5 | 0 | -2 | 3 | / | /
COc1cccc(N2CC(O)=C(c3nc4ccccc4c(=O)[nH]3)C2=N)c1 | 3 | -49 | / | / | / | / | /
Cn1ncc(S(=O)(=O)Cc2ccccc2)c(Cl)c1=O | -2 | 64 | -4 | 0 | -3 | 32 | -1
C=CS(=O)(=O)N(Cc1ccc(C)cc1)[C@@H](CO)C(=O)OC | / | / | 4 | / | / | / | /
CCOC(=O)[C@]12CCCC3=C1N(CCC3)C(=O)[C@@H](CC(=O)NCCCN1CCCC1=O)C2 | / | / | 2 | / | / | / | /
O=C(c1cc(Br)cc(Br)c1)N1CCC(Oc2cccnc2)CC1 | / | / | 9 | / | / | / | /
COc1ccc(CCNC(=O)/C=C/c2ccc3ccccc3n2)cc1OC | 3 | 48 | -3 | -9 | -3 | -9 | -15
O=C(Nc1ccccc1C(=O)Nc1nnc(C(F)(F)F)s1)c1ccccc1 | 2 | 72* | 1 | -5 | -1 | 99* | 94*
Cc1cc(C)cc(OCC(=O)OC/C(O)=C(\C#N)c2nc3ccccc3[nH]2)c1 | 3 | -16 | 0 | -2 | 8 | / | /
CCCCOCCCNC(=O)C[C@@H]1C(=O)N(Cc2ccc(OC)cc2)C2=CCN(C(=O)OC(C)(C)C)C[C@]21C(=O)OCC | / | / | 2 | / | / | / | /
O=S(=O)(Nc1nc(-c2ccccc2)cs1)c1cc(Cl)ccc1Cl | 3 | 57 | -5 | -9 | -2 | 57 | 42
COc1ccc(S(=O)(=O)NCC(=O)N2CCN(c3ccccn3)CC2)c(OC)c1 | / | / | -4 | / | / | / | /
CCOc1ccccc1C(=O)OCC(=O)Nc1cccc(S(=O)(=O)N2CCCC2)c1 | / | -14 | 5 | -7 | 2 | / | /
C=CCn1c(SCC(=O)Nc2sccc2C(N)=O)nc2sc(CC)cc2c1=O | 2 | 59 | -2 | -5 | 1 | 62 | 57
